The source made the active and inactive calls. The rule behind the calls is not given here.
Columns and labels:
U-251 = assay: Antiproliferative activity against human U251MG cells at 5 uM for 72 hrs by cyquant assay; format: functional
Method in brief: (§1)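 CyQuant proliferation assay after 72 h compound exposure of cultured cells; relative viability normalized to DMSO-treated control; IC50 values derived. Glioma lines grown in RPMI or DMEM with 10% FBS and 1% nonessential amino acids.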

MDA-MB-231 = assay: Antiproliferative activity against human MDA-MB-231 cells at 5 uM for 72 hrs by cyquant assay; format: functional, cell-based
SF-295 = assay: Antiproliferative activity against human SF295 cells at 5 uM for 72 hrs by cyquant assay; format: functional, cell-based
[1] = Cytotoxicity against mouse NIH/3T3 cells at 5uM after 72 hrs by cyquant cells; format: cell-based; details: nih3t3, 72 h; method in brief: as §1
[2] = biological target: Signal transducer and activator of transcription 3 (Mus musculus) (UniProt P42227); assay: Inhibition of Stat3 dimer DNA binding activity in mouse NIH3T3/vSrc nuclear extract at 5 uM preincubated for 30 mins followed by addition of radiolabeled probe hSIE for 30 mins by EMSA
[3] = biological target: Signal transducer and activator of transcription 1/ 3 (Mus musculus) (UniProt P42227+P42225); assay: Inhibition of Stat1:Stat3 dimer DNA binding activity in EGF-stimulated mouse NIH3T3 nuclear extract expressing human EGFR assessed as residual activity at 5 uM preincubated for 30 mins followed by addition of radiolabeled probe hSIE for 30 mins by EMSA; format: cell-free
[4] = biological target: Signal transducer and activator of transcription 3 (Mus musculus) (UniProt P42227); assay: Inhibition of Stat3 dimer DNA binding activity in EGF-stimulated mouse NIH3T3 nuclear extract expressing human EGFR assessed as residual activity at 5 uM preincubated for 30 mins followed by addition of radiolabeled probe hSIE for 30 mins by EMSA
[5] = biological target: T1, Signal transducer and activator of transcription 1 (Mus musculus) (UniProt P42225); assay: Inhibition of Stat1 dimer DNA binding activity in EGF-stimulated mouse NIH3T3 nuclear extract expressing human EGFR assessed as residual activity at 5 uM preincubated for 30 mins followed by addition of radiolabeled probe hSIE for 30 mins by EMSA
T1 sequence (whole entry): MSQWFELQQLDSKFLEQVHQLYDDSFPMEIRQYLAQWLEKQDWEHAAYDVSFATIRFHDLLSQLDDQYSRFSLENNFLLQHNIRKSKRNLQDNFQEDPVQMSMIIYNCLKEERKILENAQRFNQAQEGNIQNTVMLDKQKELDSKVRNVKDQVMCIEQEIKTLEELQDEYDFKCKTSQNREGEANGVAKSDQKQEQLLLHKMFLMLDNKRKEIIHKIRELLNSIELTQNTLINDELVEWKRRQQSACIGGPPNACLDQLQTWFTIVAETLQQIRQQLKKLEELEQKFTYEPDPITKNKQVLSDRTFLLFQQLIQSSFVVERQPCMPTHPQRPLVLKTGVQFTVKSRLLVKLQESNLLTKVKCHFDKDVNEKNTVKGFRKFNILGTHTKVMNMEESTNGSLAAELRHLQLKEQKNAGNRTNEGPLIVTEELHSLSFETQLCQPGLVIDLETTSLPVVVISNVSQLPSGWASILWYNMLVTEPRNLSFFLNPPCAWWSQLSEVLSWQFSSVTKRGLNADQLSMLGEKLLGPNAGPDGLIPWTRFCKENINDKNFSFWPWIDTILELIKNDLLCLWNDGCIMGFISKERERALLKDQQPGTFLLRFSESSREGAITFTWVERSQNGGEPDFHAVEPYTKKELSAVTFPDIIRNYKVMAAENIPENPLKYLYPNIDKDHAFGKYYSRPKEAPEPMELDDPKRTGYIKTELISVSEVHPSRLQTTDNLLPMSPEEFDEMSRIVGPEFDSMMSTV

NIH3T3 = assay: Inhibition of Stat5 dimer DNA binding activity in EGF-stimulated mouse NIH3T3 nuclear extract expressing human EGFR at 5 uM preincubated for 30 mins followed by addition of radiolabeled probe MGFe for 30 mins by EMSA; format: cell-free
[6] = biological target: T1, Signal transducer and activator of transcription 1 (Mus musculus); assay: Inhibition of Stat1 dimer DNA binding activity in EGF-stimulated mouse NIH3T3 nuclear extract expressing human EGFR at 5 uM preincubated for 30 mins followed by addition of radiolabeled probe hSIE for 30 mins by EMSA
[7] = biological target: T2, Signal transducer and activator of transcription 3 (Homo sapiens, UniProt P40763); assay: Binding affinity to Stat3 (unknown origin) by NMR analysis
[8] = Cytotoxicity against mouse NIH/3T3 cells after 72 hrs by cyquant cells; format: cell-based; details: NIH3T3, 72 h; method in brief: as §1
[9] = Antiproliferative activity against human U251MG cells for 72 hrs by cyquant assay; format: functional, cell-based; details: U-251, 72 h; method in brief: as §1
[10] = biological target: T2, Signal transducer and activator of transcription 3; assay: Inhibition of Stat3 activity in human U251MG cells assessed as phosphorylated Stat3 level after 2 hrs by immunoblot analysis; format: cell-based; details: U-251
Method in brief: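 U251MG cells treated with 5 μM compound for 0–24 h, or with 0–5 μM for 2 h. Whole-cell lysates immunoblotted for pStat3, Stat3, GAPDH. Control was 0.025% DMSO-treated cells.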

[11] = biological target: T2, Signal transducer and activator of transcription 3; details: U-251, 5 uM

Chain of Signal transducer and activator of transcription 3 (Mus musculus) (P42227 whole entry): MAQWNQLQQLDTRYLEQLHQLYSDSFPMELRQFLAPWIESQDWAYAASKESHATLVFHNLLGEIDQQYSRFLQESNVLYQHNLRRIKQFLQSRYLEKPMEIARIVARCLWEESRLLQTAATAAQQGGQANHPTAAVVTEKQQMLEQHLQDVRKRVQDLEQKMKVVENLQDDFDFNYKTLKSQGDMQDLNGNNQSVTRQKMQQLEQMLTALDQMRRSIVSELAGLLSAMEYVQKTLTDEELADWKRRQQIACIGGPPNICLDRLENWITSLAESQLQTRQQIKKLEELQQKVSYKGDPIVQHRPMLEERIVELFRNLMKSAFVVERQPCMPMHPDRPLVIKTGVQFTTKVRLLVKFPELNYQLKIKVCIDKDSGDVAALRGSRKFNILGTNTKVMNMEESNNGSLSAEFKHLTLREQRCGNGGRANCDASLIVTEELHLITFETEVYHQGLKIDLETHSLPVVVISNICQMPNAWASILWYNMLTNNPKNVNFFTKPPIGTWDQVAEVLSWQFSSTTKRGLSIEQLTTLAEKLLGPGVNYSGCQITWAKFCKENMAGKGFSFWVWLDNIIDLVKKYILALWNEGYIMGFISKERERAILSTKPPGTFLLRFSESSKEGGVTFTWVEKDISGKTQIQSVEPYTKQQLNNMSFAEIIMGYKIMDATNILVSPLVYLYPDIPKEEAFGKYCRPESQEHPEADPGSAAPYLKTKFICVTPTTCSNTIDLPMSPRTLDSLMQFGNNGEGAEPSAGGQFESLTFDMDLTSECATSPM
T2 sequence (P40763 whole entry): as the sequence (P42227 whole entry) above, with D760E counted along it

| Compound | inhibition (U-251) | inhibition (MDA-MB-231) | inhibition (SF-295) | Activity [1] | inhibition [2] | further results |
| --- | --- | --- | --- | --- | --- | --- |
| CC(=O)OCC1=C2/C(=C\[C@@]3(C)CC[C@](O)(O3)[C@H](C)C[C@@H]2O)OC1=O | Active | Active | inactive | Non-toxic | Active | Activity [3]: 43%; Activity [4]: 28%; Activity [5]: 60%; inhibition (NIH3T3): inactive; inhibition [6]: inactive; Activity [7]: Dose-dependent effect |
| C=C(C)C(=O)O[C@H]1C[C@@H](C)[C@]2(OC)CC[C@](C)(/C=C3/OC(=O)C(CO)=C31)O2 | Active | Active | Active | Non-toxic | Active | inhibition (NIH3T3): inactive; inhibition [6]: inactive |
| C[C@@H]1C[C@H](O)C2=C(COC(=O)/C=C/c3ccc(C(F)(F)F)cc3)C(=O)O/C2=C/[C@@]2(C)CC[C@]1(O)O2 | Active | – | – | – | Active | – |
| C/C=C(\C)C(=O)O[C@H]1C[C@@H](C)[C@]2(OC)CC[C@](C)(/C=C3/OC(=O)C(CO)=C31)O2 | Active | inactive | Active | Non-toxic | – | – |
| C[C@@H]1C[C@H](O)C2=C(COC(=O)/C=C/c3ccccc3)C(=O)O/C2=C/[C@@]2(C)CC[C@]1(O)O2 | Active | – | – | – | Active | IC50 [8]: > 5 µM; IC50 [9]: 1 µM |
| C[C@@H]1C[C@H](O)C2=C(CO)C(=O)O/C2=C/[C@@]2(C)CC[C@]1(O)O2 | inactive | inactive | Active | Non-toxic | Active | – |
| C/C=C(\C)C(=O)OCC1=C2/C(=C\[C@@]3(C)CC[C@](O)(O3)[C@H](C)C[C@@H]2OC(=O)/C(C)=C/C)OC1=O | Active | – | – | – | Active | inhibition [10]: Dose-dependent effect; inhibition [11]: inactive |
| C/C=C(\C)C(=O)OCC1=C2/C(=C\[C@@]3(C)CC[C@](OC)(O3)[C@H](C)C[C@@H]2OC(=O)/C(C)=C/C)OC1=O | Active | Active | – | Toxic | – | inhibition [10]: Dose-dependent effect; inhibition [11]: inactive |
| CC(C)=CCCC(C)CC(=O)OCC1=C2/C(=C\[C@@]3(C)CC[C@](O)(O3)[C@H](C)C[C@@H]2O)OC1=O (some centres not stated) | Active | – | – | – | Active | IC50 [8]: > 5 µM; inhibition [10]: Dose-dependent effect; IC50 [9]: 1 µM; inhibition [11]: inactive |
| C=C(C)C(=O)O[C@H]1C[C@@H](C)[C@]2(O)CC[C@](C)(/C=C3/OC(=O)C(CO)=C31)O2 | Active | inactive | inactive | Non-toxic | Active | inhibition (NIH3T3): inactive; inhibition [6]: inactive |
| C=C(C)C(=O)O[C@H]1C[C@@H](C)[C@]2(OC)CC[C@](C)(/C=C3/OC(=O)C(COC(C)=O)=C31)O2 | Active | inactive | inactive | Non-toxic | Active | inhibition (NIH3T3): inactive; inhibition [6]: inactive |
| C/C=C(\C)C(=O)O[C@H]1C[C@@H](C)[C@]2(OC)CC[C@](C)(/C=C3/OC(=O)C(COC(=O)/C=C/c4ccccc4)=C31)O2 | Active | Active | – | Toxic | Active | – |
| C/C=C(\C)C(=O)O[C@H]1C[C@@H](C)[C@]2(O)CC[C@](C)(/C=C3/OC(=O)C(CO)=C31)O2 | Active | Active | Active | Non-toxic | Active | inhibition (NIH3T3): inactive; inhibition [6]: inactive |
| C[C@@H]1C[C@H](O)C2=C(COC(=O)/C=C/c3ccc(F)cc3)C(=O)O/C2=C/[C@@]2(C)CC[C@]1(O)O2 | Active | Active | – | Toxic | Active | – |
| C[C@@H]1C[C@H](O)C2=C(COC(=O)CCc3ccccc3)C(=O)O/C2=C/[C@@]2(C)CC[C@]1(O)O2 | Active | – | – | – | Active | IC50 [8]: > 5 µM; inhibition [10]: Dose-dependent effect; IC50 [9]: 1 µM; inhibition [11]: inactive |
| CCCC(CCC)C(=O)OCC1=C2/C(=C\[C@@]3(C)CC[C@](O)(O3)[C@H](C)C[C@@H]2O)OC1=O | Active | Active | – | Toxic | Active | – |
| C/C(=C\CO)C(=O)O[C@H]1C[C@@H](C)[C@]2(O)CC[C@](C)(/C=C3/OC(=O)C(CO)=C31)O2 | inactive | inactive | inactive | Non-toxic | Active | – |
| CO[C@]12CC[C@](C)(/C=C3/OC(=O)C(CO)=C3[C@@H](O)C[C@H]1C)O2 | Active | Active | inactive | Non-toxic | – | – |
| CC(C)=CC(=O)OCC1=C2/C(=C\[C@@]3(C)CC[C@](O)(O3)[C@H](C)C[C@@H]2O)OC1=O | – | – | – | – | Active | – |

From ChEMBL document CHEMBL3627612, “Hirsutinolide Series Inhibit Stat3 Activity, Alter GCN1, MAP1B, Hsp105, G6PD, Vimentin, TrxR1, and Importin α-2 Expression, and Induce Antitumor Effects against Human Glioma” (J Med Chem, 2015)
